IC50 data for 15 compounds are collected here from ChEMBL document CHEMBL1132287, “Selective, tight-binding inhibitors of integrin alpha4beta1 that inhibit allergic airway responses” (J Med Chem, 1999).

Structures are written as SMILES. pIC50: −log10 of the molar value. *1 amine or outer side, *2 acyl side, *3 side chain or, on linkers, in order; H or OH if unused. Where a SMILES comes first, the peptide text is derived from it. [ ]: non-standard residue; d: D form. The star is where a group is joined. X1 = O=C(Cc1ccc(N[*:1])cc1)[*:2]; NH(2-Me-phenyl) = Cc1ccccc1N*; PhAc = O=C(Cc1ccccc1)*; CO = O=C([*:1])[*:2]; Ahx = NCCCCCC(=O)O

The nature of assay [1]: Inhibition of integrin alpha1-beta1 adhesion using K562 cells expressing alpha-1. It counts as cell-based, Homo sapiens.
The target of assay [2] is Integrin alpha-IIb/beta-3 (Homo sapiens, UniProt P05106+P08514). Kind of assay: Inhibition of integrin alphaIIb-beta3 adhesion to human citreated platelets.
Chain of Integrin alpha-IIb/beta-3 (P05106 27-788 limits assumed): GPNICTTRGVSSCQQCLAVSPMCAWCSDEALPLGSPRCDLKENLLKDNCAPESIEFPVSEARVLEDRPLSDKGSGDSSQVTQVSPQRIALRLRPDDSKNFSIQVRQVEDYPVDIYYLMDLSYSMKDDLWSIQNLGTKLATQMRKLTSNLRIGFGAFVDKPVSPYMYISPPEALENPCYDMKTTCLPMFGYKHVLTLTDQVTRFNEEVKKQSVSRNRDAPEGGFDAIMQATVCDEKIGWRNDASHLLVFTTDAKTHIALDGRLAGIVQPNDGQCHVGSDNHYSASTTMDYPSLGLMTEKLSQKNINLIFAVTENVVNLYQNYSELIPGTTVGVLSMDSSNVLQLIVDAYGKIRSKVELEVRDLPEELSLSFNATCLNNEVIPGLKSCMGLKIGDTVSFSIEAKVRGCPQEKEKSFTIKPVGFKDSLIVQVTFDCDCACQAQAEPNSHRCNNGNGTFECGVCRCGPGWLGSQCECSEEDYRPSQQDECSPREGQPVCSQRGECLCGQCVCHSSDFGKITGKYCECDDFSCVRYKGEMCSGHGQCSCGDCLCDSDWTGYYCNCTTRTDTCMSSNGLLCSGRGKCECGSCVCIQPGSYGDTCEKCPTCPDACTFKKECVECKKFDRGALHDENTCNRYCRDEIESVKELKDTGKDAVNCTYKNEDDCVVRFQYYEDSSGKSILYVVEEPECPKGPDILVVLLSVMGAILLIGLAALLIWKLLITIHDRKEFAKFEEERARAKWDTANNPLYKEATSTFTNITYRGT
Chain of Integrin alpha-IIb/beta-3 (P08514 32-887 limits assumed): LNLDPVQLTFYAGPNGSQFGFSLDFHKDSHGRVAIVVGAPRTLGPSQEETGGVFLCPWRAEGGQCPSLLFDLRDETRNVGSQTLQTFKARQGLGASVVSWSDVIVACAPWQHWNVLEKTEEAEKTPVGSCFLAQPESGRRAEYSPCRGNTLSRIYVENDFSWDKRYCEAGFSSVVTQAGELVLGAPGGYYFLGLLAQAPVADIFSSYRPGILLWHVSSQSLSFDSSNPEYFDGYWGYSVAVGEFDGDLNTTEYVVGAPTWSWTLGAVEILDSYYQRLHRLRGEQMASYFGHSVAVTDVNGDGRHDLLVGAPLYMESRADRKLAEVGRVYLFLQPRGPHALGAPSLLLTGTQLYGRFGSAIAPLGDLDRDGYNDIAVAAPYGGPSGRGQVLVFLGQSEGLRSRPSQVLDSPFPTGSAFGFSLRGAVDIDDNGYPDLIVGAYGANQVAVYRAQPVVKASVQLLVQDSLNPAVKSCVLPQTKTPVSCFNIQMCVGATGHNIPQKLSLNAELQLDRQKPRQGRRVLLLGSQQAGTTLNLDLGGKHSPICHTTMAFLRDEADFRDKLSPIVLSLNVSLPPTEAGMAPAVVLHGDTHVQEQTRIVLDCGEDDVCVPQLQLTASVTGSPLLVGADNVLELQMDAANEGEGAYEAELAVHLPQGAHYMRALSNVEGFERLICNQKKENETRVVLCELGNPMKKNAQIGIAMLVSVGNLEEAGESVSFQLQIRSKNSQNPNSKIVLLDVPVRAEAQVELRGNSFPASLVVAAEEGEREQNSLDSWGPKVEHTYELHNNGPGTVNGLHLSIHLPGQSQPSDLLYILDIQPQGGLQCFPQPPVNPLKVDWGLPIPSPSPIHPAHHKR
Chain of Integrin alpha-IIb/beta-3 (P08514 891-1039 limits assumed): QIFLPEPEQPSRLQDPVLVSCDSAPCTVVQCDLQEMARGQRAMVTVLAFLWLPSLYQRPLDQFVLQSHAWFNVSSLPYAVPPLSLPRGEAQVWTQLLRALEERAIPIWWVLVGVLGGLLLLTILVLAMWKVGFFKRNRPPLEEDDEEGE
Assay [3] deals with T1, Integrin alpha-4/beta-1 (Homo sapiens, UniProt P05556+P13612). Kind of assay: Inhibition of integrin alpha4-beta1 adhesion to Jurkat cells. It is filed as cell-based. An outline of the steps:
(§1)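 BCECF-AM-labeled Jurkat cells (20 min, 37 °C) incubated 30 min with serial inhibitor dilutions or vehicle plus 1 mM MnCl2 in wells coated overnight at 4 °C with 1 ug/mL CS-1–BSA conjugate; after washing, bound cells read by fluorescence at 530 nm.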

Assay [4] deals with T1, Integrin alpha-4/beta-1. Kind of assay: Inhibition of integrin alpha4-beta1 binding to VCAM-Ig. It counts as protein-complex assay.
Assay [5] concerns the target Intercellular adhesion molecule (ICAM-1), Integrin alpha-L/beta-2 (Homo sapiens, UniProt P05107+P05362+P20701). The experiment in a line: Inhibition of ICAM-1 transfected CHO cell adhesion to integrin alphaL-beta2 of human JY cells. It is filed as cell-based.
In assay [6] the target is Integrin alpha-5/beta-1 (Homo sapiens, UniProt P05556+P08648). Kind of assay: Inhibition of integrin alpha5-beta1 adhesion to K562 cells. It is filed as cell-based. The procedure, abridged: (§2)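 BCECF-AM-labeled cells incubated 30 min at room temperature with inhibitor (1 nM–100 uM serial dilutions) or vehicle plus 1 mM MnCl2 in wells coated overnight at 4 °C with ligand; bound cells read at 530 nm. alpha4beta7: JY cells on CS-1–BSA 1 ug/mL; alpha5beta1: K562 on human 120 kD fibronectin fragment 5 ug/mL; alpha6beta1: alpha6-K562 on mouse laminin 20 ug/mL. IC50 from inhibition curves.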

Assay [7] can be described thus: Inhibition of integrin alpha6-beta1 adhesion using K562 cells expressing alpha-6. It is filed as cell-based, Homo sapiens. An outline of the steps: as §2
The target of assay [8] is T2, Integrin alpha-4/beta-7 (Homo sapiens, UniProt P13612+P26010).
T2 sequence (P13612 whole entry): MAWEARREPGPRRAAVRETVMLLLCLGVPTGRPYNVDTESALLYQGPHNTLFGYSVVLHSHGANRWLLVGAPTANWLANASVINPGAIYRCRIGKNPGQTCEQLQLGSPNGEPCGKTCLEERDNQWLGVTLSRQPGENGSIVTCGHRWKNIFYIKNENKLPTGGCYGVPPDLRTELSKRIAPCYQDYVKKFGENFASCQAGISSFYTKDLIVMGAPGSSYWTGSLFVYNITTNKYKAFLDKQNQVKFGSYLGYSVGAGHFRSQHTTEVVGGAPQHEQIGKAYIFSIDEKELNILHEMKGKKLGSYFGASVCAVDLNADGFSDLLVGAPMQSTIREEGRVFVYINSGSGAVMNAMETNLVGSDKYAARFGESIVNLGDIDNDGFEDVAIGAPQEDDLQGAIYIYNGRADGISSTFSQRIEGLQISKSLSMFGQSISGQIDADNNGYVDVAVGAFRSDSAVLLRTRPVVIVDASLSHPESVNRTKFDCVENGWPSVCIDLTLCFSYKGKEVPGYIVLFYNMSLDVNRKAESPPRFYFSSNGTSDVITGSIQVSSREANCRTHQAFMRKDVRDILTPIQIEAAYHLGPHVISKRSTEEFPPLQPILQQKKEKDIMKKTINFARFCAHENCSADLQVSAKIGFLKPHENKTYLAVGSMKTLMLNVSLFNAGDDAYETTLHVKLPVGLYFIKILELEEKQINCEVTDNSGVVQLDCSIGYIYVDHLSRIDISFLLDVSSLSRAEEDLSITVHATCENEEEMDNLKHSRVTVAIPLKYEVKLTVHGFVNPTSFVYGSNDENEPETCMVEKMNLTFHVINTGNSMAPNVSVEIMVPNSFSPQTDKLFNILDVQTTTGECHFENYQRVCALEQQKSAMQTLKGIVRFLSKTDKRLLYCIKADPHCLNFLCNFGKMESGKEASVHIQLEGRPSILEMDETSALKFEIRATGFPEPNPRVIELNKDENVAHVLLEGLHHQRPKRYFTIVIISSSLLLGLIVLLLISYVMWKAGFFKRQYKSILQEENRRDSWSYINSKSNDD
T2 sequence (P26010 whole entry): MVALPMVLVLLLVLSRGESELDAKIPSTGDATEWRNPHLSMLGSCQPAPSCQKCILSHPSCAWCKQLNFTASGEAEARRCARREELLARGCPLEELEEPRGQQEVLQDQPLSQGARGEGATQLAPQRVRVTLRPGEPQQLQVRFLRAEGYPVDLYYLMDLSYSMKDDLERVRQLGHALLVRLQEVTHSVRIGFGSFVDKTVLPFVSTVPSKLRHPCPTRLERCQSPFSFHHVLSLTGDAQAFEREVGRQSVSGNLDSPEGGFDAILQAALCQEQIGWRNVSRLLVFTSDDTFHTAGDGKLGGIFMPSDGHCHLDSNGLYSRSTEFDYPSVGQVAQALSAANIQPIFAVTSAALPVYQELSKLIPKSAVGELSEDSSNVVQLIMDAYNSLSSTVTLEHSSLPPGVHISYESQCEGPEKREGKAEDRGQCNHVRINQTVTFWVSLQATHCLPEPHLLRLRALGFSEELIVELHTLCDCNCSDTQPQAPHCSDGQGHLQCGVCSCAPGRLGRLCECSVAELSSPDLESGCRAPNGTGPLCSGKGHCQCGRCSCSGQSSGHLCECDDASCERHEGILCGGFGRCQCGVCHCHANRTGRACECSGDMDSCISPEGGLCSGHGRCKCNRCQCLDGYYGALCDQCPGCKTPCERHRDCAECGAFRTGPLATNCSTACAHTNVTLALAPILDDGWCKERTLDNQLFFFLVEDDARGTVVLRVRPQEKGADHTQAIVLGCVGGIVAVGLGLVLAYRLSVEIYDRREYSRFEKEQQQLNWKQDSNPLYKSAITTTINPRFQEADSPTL
The experiment in a line: Inhibition of integrin alpha4-beta7 adhesion to JY cells. It counts as cell-based. The procedure, abridged:
as §2

For assay [9], the target named is T1, Integrin alpha-4/beta-1. The experiment in a line: Inhibition of integrin alpha4-beta1 adhesion to Jurkat cells (No inhibition). It counts as cell-based. The procedure, abridged:
as §1

For assay [10], the target named is T1, Integrin alpha-4/beta-1. The experiment in a line: Inhibition of VCAM-Ig binding to integrin alpha4-beta1 of Jurkat cells. It counts as cell-based.
Assay [11] concerns the target Integrin alpha1/beta1 (Homo sapiens). The experiment in a line: Inhibition of integrin alpha1-beta1 adhesion using K562 cells expressing alpha-1.

Chain of Intercellular adhesion molecule (ICAM-1), Integrin alpha-L/beta-2 (P20701 whole entry, the tested form may be a part): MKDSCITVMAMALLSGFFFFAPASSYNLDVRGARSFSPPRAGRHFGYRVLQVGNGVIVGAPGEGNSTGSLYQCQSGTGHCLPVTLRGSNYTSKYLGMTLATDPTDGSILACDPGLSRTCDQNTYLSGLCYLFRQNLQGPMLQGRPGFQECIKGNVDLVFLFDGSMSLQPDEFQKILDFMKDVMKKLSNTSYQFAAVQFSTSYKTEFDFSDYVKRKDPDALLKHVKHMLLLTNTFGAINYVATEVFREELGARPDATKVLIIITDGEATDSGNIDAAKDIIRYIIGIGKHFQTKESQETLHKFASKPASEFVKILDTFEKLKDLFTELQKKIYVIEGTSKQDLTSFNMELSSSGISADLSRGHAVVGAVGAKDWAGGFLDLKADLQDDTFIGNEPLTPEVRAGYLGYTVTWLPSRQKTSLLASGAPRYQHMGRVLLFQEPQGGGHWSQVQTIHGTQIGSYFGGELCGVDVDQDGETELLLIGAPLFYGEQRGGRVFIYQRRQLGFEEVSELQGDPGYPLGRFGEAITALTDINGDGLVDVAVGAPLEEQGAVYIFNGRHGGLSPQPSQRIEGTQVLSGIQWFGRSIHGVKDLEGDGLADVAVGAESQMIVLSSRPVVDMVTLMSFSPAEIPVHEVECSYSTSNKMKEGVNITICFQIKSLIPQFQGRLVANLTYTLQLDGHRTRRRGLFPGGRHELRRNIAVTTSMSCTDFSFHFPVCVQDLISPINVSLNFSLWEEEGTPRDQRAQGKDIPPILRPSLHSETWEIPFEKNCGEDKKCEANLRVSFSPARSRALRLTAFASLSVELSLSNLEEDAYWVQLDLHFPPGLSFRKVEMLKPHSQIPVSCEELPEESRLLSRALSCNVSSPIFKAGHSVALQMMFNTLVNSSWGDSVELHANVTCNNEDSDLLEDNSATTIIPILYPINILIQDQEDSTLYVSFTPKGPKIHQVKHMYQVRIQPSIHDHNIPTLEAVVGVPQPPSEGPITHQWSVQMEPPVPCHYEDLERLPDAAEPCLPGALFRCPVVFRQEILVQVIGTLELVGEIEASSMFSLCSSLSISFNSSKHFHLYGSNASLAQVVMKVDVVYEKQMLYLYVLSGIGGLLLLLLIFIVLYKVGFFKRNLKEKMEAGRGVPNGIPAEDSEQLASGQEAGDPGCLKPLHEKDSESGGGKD
Chain of Intercellular adhesion molecule (ICAM-1), Integrin alpha-L/beta-2 (P05362 whole entry, the tested form may be a part): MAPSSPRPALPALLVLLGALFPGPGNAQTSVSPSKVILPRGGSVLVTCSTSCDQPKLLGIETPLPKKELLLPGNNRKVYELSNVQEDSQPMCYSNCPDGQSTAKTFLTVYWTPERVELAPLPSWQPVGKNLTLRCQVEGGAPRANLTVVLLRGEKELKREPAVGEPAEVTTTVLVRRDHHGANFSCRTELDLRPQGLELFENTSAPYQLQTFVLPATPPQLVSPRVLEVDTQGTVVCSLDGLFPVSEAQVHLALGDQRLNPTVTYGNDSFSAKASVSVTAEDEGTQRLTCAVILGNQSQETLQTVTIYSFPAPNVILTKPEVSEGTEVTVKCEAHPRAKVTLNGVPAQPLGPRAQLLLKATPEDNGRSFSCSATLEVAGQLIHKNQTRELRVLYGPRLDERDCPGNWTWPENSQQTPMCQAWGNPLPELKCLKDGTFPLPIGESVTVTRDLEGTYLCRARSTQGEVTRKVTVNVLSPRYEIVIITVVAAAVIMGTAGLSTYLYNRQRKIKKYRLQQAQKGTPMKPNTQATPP
Chain of Intercellular adhesion molecule (ICAM-1), Integrin alpha-L/beta-2 (P05107 whole entry, the tested form may be a part): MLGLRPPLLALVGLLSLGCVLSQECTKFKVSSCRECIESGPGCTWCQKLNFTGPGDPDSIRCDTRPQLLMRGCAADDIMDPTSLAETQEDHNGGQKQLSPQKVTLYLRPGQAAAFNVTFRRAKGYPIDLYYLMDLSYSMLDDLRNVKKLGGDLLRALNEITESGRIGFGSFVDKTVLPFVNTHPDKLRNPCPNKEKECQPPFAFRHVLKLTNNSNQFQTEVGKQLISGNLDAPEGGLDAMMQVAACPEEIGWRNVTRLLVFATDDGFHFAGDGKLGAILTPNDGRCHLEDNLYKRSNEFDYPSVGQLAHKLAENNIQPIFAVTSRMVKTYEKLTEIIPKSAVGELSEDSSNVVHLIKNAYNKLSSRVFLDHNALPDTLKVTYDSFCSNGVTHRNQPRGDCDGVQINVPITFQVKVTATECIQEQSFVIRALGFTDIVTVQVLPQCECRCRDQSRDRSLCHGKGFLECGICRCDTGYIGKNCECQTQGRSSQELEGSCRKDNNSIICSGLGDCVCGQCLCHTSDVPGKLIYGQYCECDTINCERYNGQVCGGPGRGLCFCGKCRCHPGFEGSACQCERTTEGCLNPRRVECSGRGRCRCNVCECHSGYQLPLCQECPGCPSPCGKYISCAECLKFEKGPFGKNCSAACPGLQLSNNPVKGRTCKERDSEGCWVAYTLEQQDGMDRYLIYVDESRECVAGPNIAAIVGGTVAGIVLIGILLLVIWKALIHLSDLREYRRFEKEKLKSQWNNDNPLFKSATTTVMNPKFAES
T1 sequence (P05556 whole entry, one chain of several): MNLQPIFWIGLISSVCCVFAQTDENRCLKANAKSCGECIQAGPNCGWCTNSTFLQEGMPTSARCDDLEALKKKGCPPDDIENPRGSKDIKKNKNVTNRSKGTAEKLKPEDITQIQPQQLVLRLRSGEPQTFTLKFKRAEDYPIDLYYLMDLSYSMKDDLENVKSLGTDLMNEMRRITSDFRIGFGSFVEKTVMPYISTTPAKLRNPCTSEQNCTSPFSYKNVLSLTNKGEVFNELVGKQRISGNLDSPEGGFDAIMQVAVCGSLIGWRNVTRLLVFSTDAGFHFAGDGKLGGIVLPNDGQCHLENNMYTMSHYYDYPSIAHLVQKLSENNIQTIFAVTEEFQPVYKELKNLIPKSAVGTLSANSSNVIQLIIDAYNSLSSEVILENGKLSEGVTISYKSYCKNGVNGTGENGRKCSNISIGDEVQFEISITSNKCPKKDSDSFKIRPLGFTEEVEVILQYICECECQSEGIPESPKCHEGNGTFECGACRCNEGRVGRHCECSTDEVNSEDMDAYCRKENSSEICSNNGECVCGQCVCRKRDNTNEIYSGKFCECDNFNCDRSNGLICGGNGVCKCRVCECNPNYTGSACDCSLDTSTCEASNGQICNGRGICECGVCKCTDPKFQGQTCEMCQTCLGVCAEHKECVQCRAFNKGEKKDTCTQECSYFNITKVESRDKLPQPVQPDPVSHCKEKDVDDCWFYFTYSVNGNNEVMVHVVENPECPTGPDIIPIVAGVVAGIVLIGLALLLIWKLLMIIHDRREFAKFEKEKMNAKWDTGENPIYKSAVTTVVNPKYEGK

What is called pIC50 is −log10 of the IC50, conventionally taken in molar units. A higher pIC50 goes with a small IC50. As to `Cc1ccccc1NC(=O)Nc1ccc(CC(=O)N[C@@H](CC(C)C)C(=O)N[C@@H](CC(=O)O)C(=O)O)cc1`, the pIC50 in [1] was below 4.00; in [2], below 4.00; in [3], 7.17; in [4] it was 7.74; in assay [5], below 4.00; in assay [6], below 4.00. Further, the negative logarithm of the IC50 (pIC50) was below 4.00 in [7] and 4.23 in assay [8].
Take `Cc1ccccc1NC(=O)Nc1ccc(CC(=O)O)cc1`: the figures for the IC50 entry in assay [9] and in assay [10] were “Not Active” and “No inhibition”, respectively.
With `CC(C)C[C@H](NC(=O)Cc1ccc(NC(=O)Nc2ccccc2)cc1)C(=O)N[C@@H](CC(=O)O)C(=O)N[C@H](C(=O)O)C(C)C`, the pIC50 in assay [3] was 7.52; in assay [4], 8.52.
For `CC(C)C[C@H](NC(=O)Cc1ccc(NC(=O)c2ccccc2)cc1)C(=O)N[C@@H](CC(=O)O)C(=O)N[C@H](C(=O)O)C(C)C`, in that order: 5.49 and 6.53.
For `CC(C)C[C@H](NC(=O)Cc1ccc(O)cc1)C(=O)N[C@@H](CC(=O)O)C(=O)N[C@H](C(=O)O)C(C)C` the same measures were 5.30 and 6.37.
For the compound `Cc1ccccc1NC(=O)Nc1ccc(CC(=O)N[C@@H](CC(C)C)C(=O)N[C@@H](CC(=O)O)C(=O)N[C@H](C(=O)O)C(C)C)cc1`, the pIC50 in assay [11] is below 4.00; in assay [2] it was below 4.00; in [3] it was 8.22; in assay [4] it was 9.22; in assay [5], below 4.30; in assay [6] it was below 4.00. Moreover, the figures for the pIC50 in assay [7] and in assay [8] were below 4.00 and 5.10, respectively.
Consider `Cc1ccccc1NC(=O)Nc1ccc(CC(=O)N[C@@H](CC(C)C)C(=O)O)cc1`, for which the IC50 result in assay [9] is given as “Not Active”; in assay [10], “No inhibition”.
Turning to `CC(C)C[C@H](NC(=O)Cc1ccc(NC(=O)OCc2ccccc2)cc1)C(=O)N[C@@H](CC(=O)O)C(=O)N[C@H](C(=O)O)C(C)C`, the pIC50 is 6.70 in assay [3] and 7.52 in [4].
For `CC[C@H](C)[C@H](N)C(=O)N[C@@H](CC(C)C)C(=O)N[C@@H](CC(=O)O)C(=O)N[C@H](C(=O)O)C(C)C` (H-ILDV-OH), in that order: 3.76 and 4.18.
For `CC(C)C[C@H](NC(=O)[C@@H](N)Cc1ccc(O)cc1)C(=O)N[C@@H](CC(=O)O)C(=O)N[C@H](C(=O)O)C(C)C` (H-YLDV-OH) the same measures were 4.29 and 4.90.
Take `CC(C)C[C@H](NC(=O)Cc1ccccc1)C(=O)N[C@@H](CC(=O)O)C(=O)N[C@H](C(=O)O)C(C)C` (PhAc-Leu-Asp-Val-OH): the figures for the pIC50 in [3] and in assay [4] were 4.40 and 6.00, respectively.
For `Cc1ccccc1NC(=O)Nc1ccc(CC(=O)N[C@@H](CCCCNC(=O)CCCCCN)C(=O)N[C@@H](CC(=O)O)C(=O)N[C@H](C(=O)N2CCC[C@H]2C(=O)O)C(C)C)cc1` ({NH(2-Me-phenyl)-CO}-[X1]K(Ahx)DVP-OH), in that order: 7.70 and 8.40.
For `Cc1ccccc1NC(=O)Nc1ccc(CC(=O)N[C@@H](CC(C)C)C(=O)N[C@@H](CC(=O)O)C(=O)N[C@H](C(=O)N2CCC[C@H]2C(N)=O)C(C)C)cc1` ({NH(2-Me-phenyl)-CO}-[X1]LDVP-NH2) the same measures were 8.10 and 9.00.
Turning to `Cc1ccccc1NC(=O)Nc1ccc(CC(=O)N[C@@H](CC(C)C)C(=O)N[C@@H](CC(=O)O)C(=O)N[C@H](C(=O)N2CCC[C@H]2C(=O)O)C(C)C)cc1` ({NH(2-Me-phenyl)-CO}-[X1]LDVP-OH), the negative logarithm of the IC50 (pIC50) was below 4.00 in [1]; below 4.00 in assay [2]; below 4.00 in assay [5]; below 4.00 in assay [7]; 5.70 in [8].
As for `Cc1ccccc1NC(=O)Nc1ccc(CC(=O)N[C@@H](CC(C)C)C(=O)N[C@@H](CC(=O)O)C(=O)N[C@H](C(=O)N2CCC[C@H]2C(=O)N[C@@H](CO)C(=O)N[C@H](C(=O)O)[C@@H](C)O)C(C)C)cc1` ({NH(2-Me-phenyl)-CO}-[X1]LDVPST-OH), the pIC50 in assay [3] was 8.30; in [4], 9.00.
